ChEMBL document CHEMBL4371074, “Discovery of Selective Matriptase and Hepsin Serine Protease Inhibitors: Useful Chemical Tools for Cancer Cell Biology” (J Med Chem, 2019)
Calls of active or inactive are those of the source. No cut-off for these calls is given here.

Assays:
[1] = target: T1, Suppressor of tumorigenicity 14 protein (Homo sapiens, UniProt Q9Y5Y6); assay: Inhibition of recombinant human N-terminal His6-tagged matriptase catalytic domain expressed in Escherichia coli preincubated for 30 mins followed by Boc-QAR-AMC substrate addition and measured for 1 hr by fluorescence assay; conditions: read-out: Ki(app)
T1 sequence (Q9Y5Y6 whole entry): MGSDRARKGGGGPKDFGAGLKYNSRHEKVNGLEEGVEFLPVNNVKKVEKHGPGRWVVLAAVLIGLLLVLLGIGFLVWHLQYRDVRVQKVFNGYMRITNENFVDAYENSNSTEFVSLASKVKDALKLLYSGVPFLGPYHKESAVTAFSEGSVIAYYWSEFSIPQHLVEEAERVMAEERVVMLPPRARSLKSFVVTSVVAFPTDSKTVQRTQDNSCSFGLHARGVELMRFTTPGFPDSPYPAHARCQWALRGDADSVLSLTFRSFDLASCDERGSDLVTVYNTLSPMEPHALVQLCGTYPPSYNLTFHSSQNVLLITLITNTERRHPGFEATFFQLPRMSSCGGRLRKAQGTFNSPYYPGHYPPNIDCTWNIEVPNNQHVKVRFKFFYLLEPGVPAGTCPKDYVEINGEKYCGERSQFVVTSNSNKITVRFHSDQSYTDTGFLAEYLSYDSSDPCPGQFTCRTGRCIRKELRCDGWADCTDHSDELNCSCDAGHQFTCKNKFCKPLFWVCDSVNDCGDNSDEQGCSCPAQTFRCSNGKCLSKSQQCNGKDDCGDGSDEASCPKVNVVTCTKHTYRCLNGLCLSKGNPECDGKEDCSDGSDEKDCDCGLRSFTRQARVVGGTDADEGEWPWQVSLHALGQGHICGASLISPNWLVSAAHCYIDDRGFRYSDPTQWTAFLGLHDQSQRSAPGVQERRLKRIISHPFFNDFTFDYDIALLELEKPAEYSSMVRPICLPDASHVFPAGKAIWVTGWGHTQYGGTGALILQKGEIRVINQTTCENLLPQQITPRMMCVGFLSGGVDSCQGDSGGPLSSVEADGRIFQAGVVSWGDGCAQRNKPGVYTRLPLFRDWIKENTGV
Outline: (§1)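 HGFA was at 7.5 nM with Boc-QLR-AMC (Km 37 µM). Matriptase was at 0.2 nM and hepsin at 0.3 nM, both with Boc-QAR-AMC (Km 93 and 156 µM). Hepsin was pre-activated for 24 h at 37°C. Eleven inhibitor concentrations (0-20 µM, 2% DMSO) were given 30 min RT before substrate at Km. Fluorescence was read at ex 380/em 460 nm. IC50 came from a four-parameter fit, mean of three experiments.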

Serine protease hepsin [2] = target: T2, Serine protease hepsin (Homo sapiens, UniProt P05981); assay: Inhibition of recombinant human C-terminal His10-tagged hepsin catalytic domain preincubated for 30 mins followed by Boc-QAR-AMC substrate addition and measured for 1 hr by fluorescence assay; conditions: read-out: Ki(app); outline: as §1
[3] = target: T3, Hepatocyte growth factor activator serine protease (Homo sapiens, UniProt Q04756); assay: Inhibition of HGFA catalytic domain (unknown origin) preincubated for 30 mins followed by Boc-QLR-AMC substrate addition and measured for 1 hr by fluorescence assay; conditions: read-out: Ki(app)
T3 sequence (Q04756 whole entry): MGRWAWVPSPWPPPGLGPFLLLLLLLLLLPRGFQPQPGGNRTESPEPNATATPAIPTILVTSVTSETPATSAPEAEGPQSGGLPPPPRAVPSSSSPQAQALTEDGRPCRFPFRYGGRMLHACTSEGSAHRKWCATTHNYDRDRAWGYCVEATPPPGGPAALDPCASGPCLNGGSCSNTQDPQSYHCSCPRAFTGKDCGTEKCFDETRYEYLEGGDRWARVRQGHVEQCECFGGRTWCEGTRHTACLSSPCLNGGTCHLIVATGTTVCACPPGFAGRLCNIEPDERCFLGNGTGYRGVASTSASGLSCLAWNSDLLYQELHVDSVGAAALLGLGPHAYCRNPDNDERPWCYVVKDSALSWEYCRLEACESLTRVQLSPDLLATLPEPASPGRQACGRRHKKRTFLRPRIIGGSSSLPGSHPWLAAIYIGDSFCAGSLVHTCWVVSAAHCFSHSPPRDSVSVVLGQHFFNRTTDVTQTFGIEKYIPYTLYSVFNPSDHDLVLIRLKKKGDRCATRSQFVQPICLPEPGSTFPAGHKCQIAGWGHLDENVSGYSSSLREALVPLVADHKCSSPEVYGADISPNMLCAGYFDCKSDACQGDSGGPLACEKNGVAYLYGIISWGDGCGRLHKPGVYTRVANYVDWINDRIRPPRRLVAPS

Homo sapiens [4] = species: Homo sapiens; assay: Selectivity ratio of Ki(app) for recombinant human C-terminal His10-tagged hepsin catalytic domain to Ki(app) for recombinant human N-terminal His6-tagged matriptase catalytic domain expressed in Escherichia coli
Homo sapiens [5] = species: Homo sapiens; assay: Selectivity ratio of Ki(app) for recombinant human N-terminal His6-tagged matriptase catalytic domain expressed in Escherichia coli to Ki(app) for recombinant human C-terminal His10-tagged hepsin catalytic domain
Serine protease hepsin [6] = target: T2, Serine protease hepsin; assay: Inhibition of hepsin (unknown origin) expressed in MCF10A cells assessed as reduction in desmosomal cadherin desmoglein 2 loss at 1 uM after 45 mins by Hoechst 33258 staining based immunofluorescence microscopic method; assay type: cell-based
Outline: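 MCF10A-Indu20-hepsin cells were grown as 2D monolayers on coverslips, with or without doxycycline induction, and pretreated with inhibitor at 1 µM. They were fixed and permeabilized in ice-cold methanol for 5 min and blocked in 0.1% BSA/PBS for 30 min. Staining used anti-desmoglein 2 and anti-hepsin, then Alexa secondaries for 45 min RT, with Hoechst nuclei. Confocal images were scored; cells with pericellular desmoglein 2 on at least two sides counted positive.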

Serine protease hepsin [7] = target: T2, Serine protease hepsin; assay: Inhibition of hepsin (unknown origin) expressed in MCF10A cells preincubated for 30 mins followed by Boc-QRR-AMC substrate addition and measured for 1 hr by fluorescence assay

Compound	Ki [1] [nM]	Ki (Serine protease hepsin [2]) [nM]	Ki [3] [nM]	Ratio Ki(app) (Homo sapiens [5])	Ratio Ki(app) (Homo sapiens [4])	inhibition (Serine protease hepsin [6])	IC50 (Serine protease hepsin [7]) [nM]
CC(C)[C@H](NC(=O)OCC1c2ccccc2-c2ccccc21)C(=O)N[C@@H](CCCNC(=N)N)C(=O)c1nc2ccccc2s1	18	125	4630		6.9		
N=C(N)NCCC[C@H](NC(=O)[C@H](Cc1c[nH]c2ccccc12)NC(=O)OCC1c2ccccc2-c2ccccc21)C(=O)c1nc2ccccc2s1	294	302	3200	1	1		
C[C@H](NC(=O)OCC1c2ccccc2-c2ccccc21)C(=O)N[C@@H](CCCNC(=N)N)C(=O)c1nc2ccccc2s1	0.36	240	7980		667		
N=C(N)NCCC[C@H](NC(=O)[C@H](Cc1ccccc1)NC(=O)OCC1c2ccccc2-c2ccccc21)C(=O)c1nc2ccccc2s1	188	764			4		
N=C(N)NCCC[C@H](NC(=O)[C@H](Cc1ccc(O)cc1)NC(=O)OCC1c2ccccc2-c2ccccc21)C(=O)c1nc2ccccc2s1	25	256	2960		10		
CC(=O)N[C@@H](CO)C(=O)N[C@@H](CCCCN)C(=O)N[C@@H](CC(C)C)C(=O)N[C@@H](CCCNC(=N)N)C(=O)c1nc2ccccc2s1	3.1			19			
CC(=O)N[C@@H](CCCCN)C(=O)N[C@@H](CCC(N)=O)C(=O)N[C@@H](CC(C)C)C(=O)N[C@@H](CCCNC(=N)N)C(=O)c1nc2ccccc2s1				6.1			
N=C(N)NCCC[C@H](NC(=O)OCC1c2ccccc2-c2ccccc21)C(=O)N[C@@H](CCCNC(=N)N)C(=O)c1nc2ccccc2s1	3.9	102	8630		26		
N=C(N)NCCC[C@H](NC(=O)[C@@H]1CCCN1C(=O)OCC1c2ccccc2-c2ccccc21)C(=O)c1nc2ccccc2s1	0.5	391	> 10000		782		
N=C(N)NCCC[C@H](NC(=O)CNC(=O)OCC1c2ccccc2-c2ccccc21)C(=O)c1nc2ccccc2s1			9370		6390	inactive	> 10000
N=C(N)NCCC[C@H](NC(=O)[C@H](CCC(N)=O)NC(=O)OCC1c2ccccc2-c2ccccc21)C(=O)c1nc2ccccc2s1	0.65	116	6830		179		

The next lines start with results.

Ki [1] [nM]	Ki (Serine protease hepsin [2]) [nM]	Ki [3] [nM]	Ratio Ki(app) (Homo sapiens [5])	Compound	Ratio Ki(app) (Homo sapiens [4])	inhibition (Serine protease hepsin [6])	IC50 (Serine protease hepsin [7]) [nM]
5.4	227			CSCC[C@H](NC(=O)OCC1c2ccccc2-c2ccccc21)C(=O)N[C@@H](CCCNC(=N)N)C(=O)c1nc2ccccc2s1			
486	228	4300	2.1	CC[C@H](C)[C@H](NC(=O)OCC1c2ccccc2-c2ccccc21)C(=O)N[C@@H](CCCNC(=N)N)C(=O)c1nc2ccccc2s1			
4.9	555	> 10000		N=C(N)NCCC[C@H](NC(=O)[C@H](CO)NC(=O)OCC1c2ccccc2-c2ccccc21)C(=O)c1nc2ccccc2s1	113		
271	180	> 10000	1.5	C[C@@H](O)[C@H](NC(=O)OCC1c2ccccc2-c2ccccc21)C(=O)N[C@@H](CCCNC(=N)N)C(=O)c1nc2ccccc2s1			
253	67	468	3.8	CC(C)C[C@H](NC(=O)OCC1c2ccccc2-c2ccccc21)C(=O)N[C@@H](CCCNC(=N)N)C(=O)c1nc2ccccc2s1			
		4770	62	N=C(N)NCCC[C@H](NC(=O)[C@H](CC(N)=O)NC(=O)OCC1c2ccccc2-c2ccccc21)C(=O)c1nc2ccccc2s1		Active	92
294	98	> 10000	3	N=C(N)NCCC[C@H](NC(=O)[C@H](CC(=O)O)NC(=O)OCC1c2ccccc2-c2ccccc21)C(=O)c1nc2ccccc2s1			
11	226	6120		N=C(N)NCCC[C@H](NC(=O)[C@H](Cc1cnc[nH]1)NC(=O)OCC1c2ccccc2-c2ccccc21)C(=O)c1nc2ccccc2s1	21		
0.22	104	> 10000		N=C(N)NCCC[C@H](NC(=O)[C@H](CCCCN)NC(=O)OCC1c2ccccc2-c2ccccc21)C(=O)c1nc2ccccc2s1	473		
7.2	372	> 10000		N=C(N)NCCC[C@H](NC(=O)[C@H](CCC(=O)O)NC(=O)OCC1c2ccccc2-c2ccccc21)C(=O)c1nc2ccccc2s1	52		
